Screens deposited in PubChem BioAssay by several laboratories.
HGIII-sPLA2 inh – human group III sPLA2 inhibitors, primary screen, biochemical, QFRET, BODIPY PC-A2 liposome substrate; QFRET BODIPY PC-A2 liposome hydrolysis, fluorescence; inhibition, % at 12.2 µM; hit rate 0.56% among 370,000; AID 743126, 2013;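 active = inhibition above mean plus 3 SD of compounds lying within the high and low control bounds, cut at about 19% in these data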
Target sequence (Q9NZ20 whole entry, looked up): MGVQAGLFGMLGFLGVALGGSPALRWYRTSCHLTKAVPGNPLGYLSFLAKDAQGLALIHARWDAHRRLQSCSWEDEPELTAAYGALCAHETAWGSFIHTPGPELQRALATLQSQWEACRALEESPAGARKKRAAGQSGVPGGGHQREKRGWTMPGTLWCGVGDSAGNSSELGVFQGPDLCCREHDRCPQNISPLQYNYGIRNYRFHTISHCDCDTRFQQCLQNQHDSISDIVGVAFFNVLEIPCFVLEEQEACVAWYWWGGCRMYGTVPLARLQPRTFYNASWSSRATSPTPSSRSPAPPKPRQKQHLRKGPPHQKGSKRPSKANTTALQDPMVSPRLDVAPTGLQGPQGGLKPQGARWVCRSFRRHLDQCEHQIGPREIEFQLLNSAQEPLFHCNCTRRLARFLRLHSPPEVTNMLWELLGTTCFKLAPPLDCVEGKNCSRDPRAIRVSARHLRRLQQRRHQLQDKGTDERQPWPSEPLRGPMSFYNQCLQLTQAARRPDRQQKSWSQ
SKKanGAS inh – S. pyogenes SKKanGAS growth inhibitors in kanamycin, primary screen, streptokinase expression inhibitor project, SKKanGAS strain, BacTiter-Glo luminescence | 6 h | inhibition, % at 7.5 µM | hit rate 1.3% among 300,000;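 active = mean replicate score, as percent of positive control median, at least 50; inconclusive = mean below 50 but one replicate at or above 50; inactive = mean and every replicate below 50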;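 note: strain carries kanamycin resistance gene driven by streptokinase promoter and grows in 40 µg/ml kanamycin; loss of luminescence reflects streptokinase promoter inhibition or plain growth inhibition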
ARFGAP1 inhibitor – inhibitors of rat ARFGAP1 GAP activity, primary screen, biochemical, fluorescence polarization, GDP tracer; Arfgap1-stimulated ARF1 GTP hydrolysis, GDP FP detection; inhibition, % at 16.5 µM; hit rate 0.26% among 360,000; AID 651572, 2012;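 active = inhibition above a per-plate limit, mean inhibition of low control wells plus 3 SD, cut at about 25% in these data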
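Assay system: purified rat His6-Arfgap1 residues 1-136 (GAP domain); Reagent: human Δ17 ARF1 bound to GTP; Dosing: 16.5 µM single point, 1.26% DMSO; Times: GTP hydrolysis reaction 2 h at 25 °C; Signal: FP, GDP Alexa 633 tracer displaced from anti-GDP antibody, 620/688 nm; Measure: % inhibition from polarization.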
ASAP1 inh – inhibitors of human ASAP1 ArfGAP activity, primary screen, biochemical, fluorescence polarization | Arf-GAP with SH3 domain, ANK repeat and PH domain-containing protein 1 (Homo sapiens), … | ASAP1-stimulated ARF1 GTP hydrolysis, GDP FP detection | inhibition, % at 16.5 µM | hit rate 0.19% among 360,000; in the data active = inhibition above about 25%
Calb FLC – C. albicans growth inhibition with fluconazole, primary screen, CaCi-2 strain, Alamar Blue fluorescence. C. albicans CaCi-2 + fluconazole, 48 h. growth inhibition, % (no concentration beside the values). hit rate 0.57% among 300,000;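 active = growth inhibition above about 58% in most replicates, limit read from the data, passing the limit was not always enough; inconclusive = exactly half the replicates above a set limit; inactive = most replicates below a set limit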;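 note: all wells also contain fluconazole at 8 µg/ml as a sub-toxic cotreatment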
Numbers stand for hits; n = inactive; u = inconclusive; x = no result shown. Shown are actives, neighbours in structure and some others; about 2.3% of the full set was active somewhere.

SMILES | HGIII-sPLA2 inh | SKKanGAS inh | ARFGAP1 inhibitor | ASAP1 inh | Calb FLC
O=c1cnnc(N/N=C/c2ccccn2)[nH]1 | n | n | n | n | 95
O=C(Oc1c(CN2CCOCC2)cc(Cl)c2cccnc12)c1ccccc1 | n | n | n | n | 118
Cc1ccccc1N1CCN(CCN2C(=O)CC(=C3c4ccccc4-c4ccccc43)C2=O)CC1 | n | n | n | n | 89.9
Cc1cc(C)c2nc(SCCc3ccccc3)nc(C)c2c1 | n | 71 | n | n | n
CCN(CC)c1ccc(-c2nn3c(-c4cccnc4)nnc3s2)cc1 | n | 68 | n | n | n
CCCCCc1ccc(OCCC[n+]2ccccc2)c(CCCCC)c1 | n | n | n | n | n
Cc1cc(NCc2ccccn2)n2ncc(-c3ccc(Cl)cc3)c2n1 | n | 82 | n | n | n
Cc1cc(N2CCNC[C@H]2C)ccc1N1CCN(Cc2ccccc2)[C@@H](C)C1 | n | x | n | n | x
CC(C)(C)c1ccc(OCC(=O)NNC(=S)NC(=O)c2ccccc2[N+](=O)[O-])c(Br)c1 | n | 100 | n | n | n
Oc1cc(-c2ccncc2)cc2cccnc12 | n | x | n | n | x
COc1cc(OC)cc(C(=O)Oc2c(CN3CCOCC3)cc(Cl)c3cccnc23)c1 | n | n | n | n | 113
COc1ccc(C2=CCN(C)C(=O)N2c2ccc([N+](=O)[O-])cc2)cc1 | n | x | x | x | x
Cc1ccccc1NC(=S)NCc1ccc2c(c1)cc(C)n2C | n | n | n | n | n
Cc1ccc(C(=O)CC(=O)c2ccc(C(C)(C)C)cc2)cc1 | n | n | n | n | 108.5
Cc1ccccc1CN1CCCCC(NC(=O)Nc2cccc([N+](=O)[O-])c2)C1=O (centres undefined) | n | x | x | x | x
O=C(Nc1ccc2oc(=O)ccc2c1)c1ccc(-c2cccc(Cl)c2)o1 | n | n | n | n | n
Cc1ccccc1-n1ncc2c(SCC(=O)NC3CCCC3)ncnc21 | n | n | n | n | n
CCc1cccc(C)c1NC(=S)NCc1ccc2c(c1)cc(C)n2C | n | n | n | n | 124
CCCc1ccc(C(=O)NNC(=O)c2ccc(Cl)cc2)cc1 | n | n | n | n | n
Cc1c(C2Nc3ccccc3C2C)[nH]c2ccccc12 (centres undefined) | n | x | n | n | x
C[C@@H]1CN([C@H](C)CO)C(=O)c2ccccc2-c2ccccc2CO[C@@H]1CN(C)C(=O)Nc1ccccc1 | n | x | n | n | x
CC(C)(C)C(=O)NC(=S)NNC(=O)c1ccc(-c2ccccc2)cc1 | x | 91 | x | x | 98
CC1(C(=O)NS(=O)(=O)c2ccc(C#N)cc2)CCN1C(=O)Cc1ccc(-c2ccccc2)cc1 (centres undefined) | n | x | n | n | x
O=C(NC(=S)Nc1cc(Cl)ccc1O)c1cccc(Br)c1 | n | 108.4 | n | n | n
Fc1cccc2sc(Nc3nnc(-c4ccccc4)o3)nc12 | n | 87 | n | n | n
SMILES | HGIII-sPLA2 inh | SKKanGAS inh | ARFGAP1 inhibitor | ASAP1 inh | Calb FLC
O=C(Nc1cc(Cl)ccc1O)c1cc2n(n1)C(C(F)(F)F)CC(c1ccc3c(c1)OCO3)N2 (centres undefined) | n | 101 | n | n | n
O=C(O)CC(Cc1ccccc1)c1ccc2c(c1)OCO2 (centres undefined) | n | n | n | n | n
COc1ccccc1N1CCN(CCN2C(=O)CC(=C3c4ccccc4-c4ccccc43)C2=O)CC1 | x | n | x | x | n
O=C(Nc1ccccc1C(=O)Nc1nnc(C(F)(F)F)s1)c1ccccc1 | n | 97.0 | n | n | n
N#CCC[C@H]1CC[C@]2(CCCN(C(=O)c3ccco3)C2)O1 | n | x | x | x | x
Cc1ccc(-c2cc(C(F)F)nc(N3CCC(C)CC3)n2)cc1 | n | 63.1 | n | n | n
CCOC(=O)c1c(C)[nH]c(C(=O)OCC(O)=C(C#N)c2nc3ccccc3[nH]2)c1C | n | x | n | n | x
CN(C)c1ccc(-c2ccnc3c2CC(C)(C(=O)NCC2CC2)O3)cc1 (centres undefined) | n | x | n | n | x
CC1=C2N=C(N)N(Cc3ccccc3)C(Cc3ccccc3)C2n2c(=O)n(-c3ccccc3)c(=O)n2C1 (centres undefined) | n | x | x | x | x
Cn1c(=O)cc(OCCCC(=O)Nc2cc(C(F)(F)F)ccn2)c2ccccc21 | n | x | x | x | x
Cc1ccc(O)c(-c2cc3ccccc3[nH]2)c1 | n | n | n | n | 83
